Source: PubChem
Compounds with a hit are over-represented: about 1.5% of the library has one in this group of screens.
HNF4A DNA FP = change in binding of human HNF4 alpha to DNA | AID 1224865 | activity change, % at 10 µM | 360,000 tested, 0.3% active | P41235 | HNF4a-FITC DNA binding, fluorescence polarization, 1 h; in the data active means activity change above about 30%, passing the limit was not always enough
TPT1 inh = C. albicans TPT1 enzyme inhibition; recombinant caTPT1, FP RNA substrate dephosphorylation; 300,000 tested, 0.81% active; inhibition, % at 5 µM;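 active means inhibition above the mean of all tested compounds plus 3 SD, set per screening campaign, cut at about 24% in these data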
CSN inh = CSN deneddylation inhibition | AID 651999 | Purified CSN, SCF-Nedd8-OG deneddylation, fluorescence polarization | 360,000 tested, 0.38% active | inhibition, % at 12.5 µM | Q92905;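 active means pattern-corrected inhibition above about 35%, with an unprinted fluorescence ratio check between 0.5 and 1.5, limit read from the data, passing the limit was not always enough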
Target sequence (Q92905 whole entry, looked up, one chain of several): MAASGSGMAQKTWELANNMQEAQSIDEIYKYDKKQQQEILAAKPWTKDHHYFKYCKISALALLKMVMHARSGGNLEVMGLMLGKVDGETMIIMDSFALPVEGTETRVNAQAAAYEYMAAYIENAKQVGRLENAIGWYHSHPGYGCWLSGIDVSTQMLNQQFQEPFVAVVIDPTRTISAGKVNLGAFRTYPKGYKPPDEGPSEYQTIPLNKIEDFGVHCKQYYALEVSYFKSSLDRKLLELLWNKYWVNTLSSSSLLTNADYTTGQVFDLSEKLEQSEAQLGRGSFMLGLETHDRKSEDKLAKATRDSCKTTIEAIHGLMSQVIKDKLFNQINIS
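Detection – fluorescence polarization · System – HEK293T-derived human Csn5 enzyme · Controls – substrate-only high control, full reaction low control · Timing – 90 min, room temperature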
Rpn11 inh = blocks the human proteasome subunit Rpn11 | human 26S proteasome, Ub4-pepOG fluorescence polarization; 20S core pre-blocked with epoxomicin | inhibition, % at 20 µM | 360,000 tested, 0.59% active | AID 588493;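 active means inhibition at 20 µM, scaled to each plate's controls, above about 33%, limit read from the data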
Target sequence (O00487 whole entry, looked up): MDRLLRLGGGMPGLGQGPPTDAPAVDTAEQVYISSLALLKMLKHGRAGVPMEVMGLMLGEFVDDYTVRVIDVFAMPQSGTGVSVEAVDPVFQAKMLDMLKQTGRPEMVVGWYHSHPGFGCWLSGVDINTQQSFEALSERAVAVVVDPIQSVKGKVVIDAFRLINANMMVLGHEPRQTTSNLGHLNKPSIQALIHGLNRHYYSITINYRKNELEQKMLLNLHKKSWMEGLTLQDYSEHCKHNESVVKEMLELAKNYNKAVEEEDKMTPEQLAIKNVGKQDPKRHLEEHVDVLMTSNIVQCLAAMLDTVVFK
Rpn11 inh conf = confirmation of human proteasome Rpn11 inhibitors | 1,900 tested, 29% active | shares compounds with Rpn11 inh | purified human 26S proteasome, Ub4-pepOG fluorescence polarization; proteasome pretreated with epoxomicin | inhibition, % at 20 µM | AID 602318
MMP-2 counter-1 = counter-screen for RPN11 inhibitors: inhibition of human MMP-2 | recombinant MMP-2, FRET peptide cleavage fluorescence | inhibition, % at 20 µM | AID 602330 | 1,900 tested, 4% active | shares compounds with Rpn11 inh;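 further: human MMP-2 activated beforehand with APMA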
Thrombin inh = thrombin (bovine) inhibition counter-screen; shares compounds with Rpn11 inh; bovine thrombin cleavage of Ub4-pepOG, fluorescence polarization; 1,900 tested, 13% active; inhibition, % at 20 µM;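 active means mean inhibition at least 40% at 20 µM, or signal 3 deviations below plate average, so some actives read negative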
CSN deneddyl val = validation of inhibitors of human CSN-mediated cullin deneddylation; AID 720654; inhibition, % at 16.6 µM; Csn5 deneddylation of SCF-Nedd8OG, fluorescence polarization, 90 min; 540 tested, 62% active; shares compounds with CSN inh; in the data active means inhibition above about 50%
MMP-2 counter-2 = counter-screen for CSN deneddylation inhibitors: human MMP-2 inhibition. shares compounds with CSN inh. recombinant MMP-2, FRET substrate fluorescence, 60 min. inhibition, % at 16.6 µM. 540 tested, 33% active. AID 720655;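 active means corrected plate-normalized z-score of 5 or more, or -5 or less, or inhibition of 15% or more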
Thrombin counter = thrombin (bovine) inhibition, counter-screen for CSN hits; shares compounds with CSN inh; bovine thrombin cleavage of Ub4-pepOG, fluorescence polarization; inhibition, % at 16.6 µM; 540 tested, 49% active; AID 720656;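 active means inhibition at or above a set limit, with a fluorescence interference ratio between 0.5 and a set maximum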
HNF4A confirm = change in binding of human HNF4 alpha to DNA, retest. HNF4A-FITC DNA binding, fluorescence polarization, 1 h. AID 1224897. 210 tested, 99% active. activity change, % at 12.5 µM. shares compounds with HNF4A DNA FP; call rule not given here
Hits are given with their value; – = inactive; · = not tested or not shown; + = active, no number. Unless noted, no stated cut-off is given here; in the data, active means inhibition above about 40%; inactive means the rest.

SMILES | HNF4A DNA FP | TPT1 inh | CSN inh | Rpn11 inh | Rpn11 inh conf | MMP-2 counter-1 | Thrombin inh | CSN deneddyl val | MMP-2 counter-2 | Thrombin counter | HNF4A confirm
O=C(N/N=C/c1cc2ccccc2nc1Cl)/C(=C/c1cccs1)NC(=O)c1ccccc1 | 47 | – | – | 52 | – | – | – | · | · | · | 50
CSCCC(NC(=O)c1ccco1)C(=O)NCc1ccc(F)cc1 (centres undefined) | – | – | – | – | · | · | · | · | · | · | ·
CCOC(=O)C1CCCN(C(=O)CN2C(=O)c3ccccc3S2(=O)=O)C1 (centres undefined) | – | · | – | – | · | · | · | · | · | · | ·
Cc1ccc2[nH]c(=O)c(CN(CCc3ccccc3)C(c3nnnn3Cc3ccco3)C(C)C)cc2c1 (centres undefined) | – | – | 38 | 57 | – | – | – | 88 | – | – | ·
CC(=O)Nc1cccc(-c2cc(NC=O)c3ncc(-c4ccc(C(C)=O)cc4)n3c2)c1 | – | · | – | – | · | · | · | · | · | · | ·
CSc1nc2ccc3nc(NC(=O)c4cccs4)sc3c2s1 | 62 | – | 44 | 47 | – | – | – | · | · | · | 40
CCOC(=O)c1sc2nc3c(SCCC(=O)O)cc(C(=O)c4cc(OC)ccc4O)cn3c(=O)c2c1C | – | · | 104 | 163 | 80 | – | – | 87 | – | – | ·
Cc1ccc(C(=O)NC(C)C2CC3CCC2C3)c(C)c1 (centres undefined) | – | – | – | – | · | · | · | · | · | · | ·
COCCN(C(=O)CSc1nnc(-c2ccccc2F)o1)c1c(N)n(Cc2ccccc2)c(=O)[nH]c1=O | – | · | – | – | · | · | · | · | · | · | ·
CCC(c1nnnn1Cc1ccco1)N(CCc1ccccc1)Cc1cc2cc(C)ccc2[nH]c1=O (centres undefined) | – | – | – | – | · | · | · | · | · | · | ·
CCOc1ccc(N2CC(C(=O)Nc3nnc(CC)s3)CC2=O)cc1 (centres undefined) | – | – | – | – | · | · | · | · | · | · | ·
Cn1ccc2cc3c(cc21)CCN3C(=O)Nc1cccnc1 | – | – | 102 | 91 | – | – | – | 61 | -41 | – | ·
COc1cc(/C=C2\SC(=S)N(NC(=O)c3ccncc3)C2=O)ccc1O | 50 | – | 39 | 103 | 73 | – | 65 | 68 | – | 38 | ·
O=C(N/N=C/c1sc(=O)n(Cc2ccc(Br)cc2)c1Cl)c1ccco1 | – | – | 42 | 148 | – | 48 | – | – | 54 | – | ·
Cc1nnc2sc(-c3ccc(NC(=O)c4ccc(-c5ccc(Cl)cc5Cl)o4)cc3)nn12 | 103 | – | – | + | – | – | 44 | · | · | · | 46
CC1(C)COC(Cc2ccccc2)=N1 | – | · | – | – | · | · | · | · | · | · | ·
CN(Cc1ccccc1)C(=O)[C@@H]1CCCN1C(=O)[C@@H]1CCCN1C(=O)c1ccccc1 | – | · | – | · | · | · | · | · | · | · | ·
COc1ccccc1-c1csc(-n2ncc(C#N)c2N)n1 | – | – | 68 | 92 | 45 | 50 | – | – | 72 | 17 | ·
Cc1ccc(CSc2nnc(SCC(=O)N/N=C/c3c[nH]c4ccccc34)s2)cc1 | 108 | · | 61 | 112 | 93 | – | – | 67 | 23 | – | ·
CCOC(=O)C1=C(C)N=c2s/c(=C\c3ccc(OCC(=O)O)cc3)c(=O)n2C1c1ccccc1OC (centres undefined) | – | – | – | – | · | · | · | · | · | · | ·
CC1CCN(c2ccc3c(c2)S(=O)(=O)c2cccc(C(=O)NC4CCCCC4)c2C3=O)CC1 | 40 | · | – | 88 | 44 | – | – | · | · | · | 40
O=C(Nc1ccc2oc(-c3ccncc3)nc2c1)c1ccc2c(c1)OCO2 | 66 | – | 111 | 169 | – | – | – | · | · | · | 169
COc1ccc(-c2cc(NC=O)c3ncc(-c4ccc(C(C)=O)cc4)n3c2)cn1 | – | · | 42 | 55 | – | – | – | 100 | – | – | ·
O=C(CSc1nc(-c2ccc(F)cc2)nc2c1Cc1ccccc1O2)Nc1cccc(C(=O)O)c1 | – | · | 43 | + | – | – | 82 | – | 30 | – | ·
C=CCN1C(=O)/C(=C2/Sc3ccc(OC)cc3N2C)SC1=Nc1cccc(O)c1 | 47 | – | – | 67 | – | – | – | · | · | · | 70
SMILES | HNF4A DNA FP | TPT1 inh | CSN inh | Rpn11 inh | Rpn11 inh conf | MMP-2 counter-1 | Thrombin inh | CSN deneddyl val | MMP-2 counter-2 | Thrombin counter | HNF4A confirm
N#C/C(=C/c1ccccc1)C(=O)NCc1ccccc1 | – | – | – | – | · | · | · | · | · | · | ·
Cc1ccc(/C=C/c2onc(C)c2S(=O)(=O)N2CCC(C(=O)NC(C)(C)C)CC2)cc1 | – | – | – | – | · | · | · | · | · | · | ·
CC(=O)c1c(C)[nH]c(C(=O)CN2CCN(S(=O)(=O)c3ccccc3F)CC2)c1C | – | · | – | – | · | · | · | · | · | · | ·
Cc1ccc(S(=O)(=O)N2CCOCC2)cc1NC(=O)COC(=O)CCc1c[nH]c2ccccc12 | – | · | – | – | · | · | · | · | · | · | ·
COC(=O)c1cnn(-c2nc(-c3ccccc3)cs2)c1N | – | – | – | – | · | · | · | · | · | · | ·
COc1ccccc1-n1cnc2c(c1=O)c1nc3ccccc3nc1n2-c1ccc(C)c(C)c1 | – | · | 88 | 54 | – | – | – | 124 | – | – | ·
CC1=NN(c2ccccc2)C(=O)/C1=C\c1ccc(Br)s1 | – | – | – | – | · | · | · | · | · | · | ·
COc1cc(/C=N/NC(=O)c2cccnc2)ccc1OCC(=O)Nc1ccccc1Cl | 48 | – | 146 | 142 | + | – | – | · | · | · | 124
O=C(CSc1nc2ccccc2o1)Nc1nc2c(s1)CCCC2 | 55 | · | – | 96 | 49 | – | – | · | · | · | 48
O=C(CCCN1C(=O)/C(=C/c2cccs2)SC1=S)Nc1ccccn1 | – | – | – | – | · | · | · | · | · | · | ·
COc1ccc(-n2c(O)c(/C=N/Nc3nc(C)cc(C)n3)c3ccccc3c2=O)cc1OC | – | – | – | – | · | · | · | · | · | · | ·
CCN(CC)c1ccc(/C=C(\C#N)C(N)=O)cc1 | 34 | · | – | 57 | – | – | – | · | · | · | 46
CCN1/C(=C/c2ccc3cc(C)ccc3[n+]2CC)Sc2cc(C)c(C)cc21 | 107 | · | 50 | 89 | 75 | – | 146 | – | – | – | ·
C[C@H]1CN([C@@H](C)CO)C(=O)CCCn2nncc2CO[C@@H]1CN(C)S(=O)(=O)c1cn(C)cn1 | – | · | – | – | · | · | · | · | · | · | ·
Cc1cc(=O)oc2cc(OCC(=O)c3ccc4c(c3)NC(=O)CO4)ccc12 | 161 | – | 76 | 45 | – | – | – | · | · | · | 46
